In ChEMBL document CHEMBL3352534, “A prodrug strategy for the oral delivery of a poorly soluble HCV NS5B thumb pocket 1 polymerase inhibitor using self-emulsifying drug delivery systems (SEDDS)” (Bioorg Med Chem Lett, 2015):
Converted amounts (≈) assume the structure as drawn. One block for each molecule: values may come before it.

What was measured:
[1] = system: Liver microsome; test: Prodrug conversion in human liver microsomes assessed as half life
[2] = system: Liver microsome; test: Prodrug conversion in rat liver microsomes assessed as half life
[3] = Cmax in rat plasma at 10 mg/kg, po using 10.6% PEG400, 5.4% Cremophor EL, 2.6% Labrasol, 1.4% Capmul MCM in water (80%) vehicle; format: ADME, organism-based; design: dose 10 mg/kg, route oral; details: plasma
Summary of the method: (§1)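 Fasted rats were given a single 10 mg/kg oral dose, with n = 3 per dose and route. Plasma was extracted by solid-phase extraction. Analysis used HPLC with diode-array UV (200–400 nm, peak height at best S/N) or LC/MS. Calibration standards were made in blank plasma, with LOQ 7–14 ng/mL. Parameters came from noncompartmental analysis.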

[4] = system: Rattus norvegicus; test: AUC in rat plasma assessed as (E)-3-(4-(1-(2-(5-chloropyrimidin-2-yl)-3-cyclopentyl-1-methyl-1H-indole-6-carboxamido)cyclobutanecarboxamido)-2-ethoxyphenyl)acrylic acid at 10 mg/kg, po using 10.6% PEG400, 5.4% Cremophor EL, 2.6% Labrasol, 1.4% Capmul MCM in water (80%) vehicle; format: ADME, organism-based; design: dose 10 mg/kg, route oral; details: in vivo; summary of the method: as §1
[5] = Prodrug conversion in simulated gastric fluid assessed as half life; format: ADME; details: simulated gi fluid
Summary of the method: (§2)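 Incubations used 2 µM compound at 37 °C in either SGF (0.2% NaCl/HCl, pH 1.2, pepsin 3.2 mg/mL) or SIF (KH2PO4/NaOH, pH 7.5, pancreatin 10 mg/mL). Samples were quenched 1:2 with acetonitrile/methanol 1:1 and analysed by HPLC. t1/2 = 0.693/first-order disappearance rate.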

[6] = Prodrug solubility in solutol; format: ADME
[7] = Prodrug solubility in Labrasol; format: ADME
[8] = AUC in rat plasma at 10 mg/kg, po using 10.6% PEG400, 5.4% Cremophor EL, 2.6% Labrasol, 1.4% Capmul MCM in water (80%) vehicle; format: ADME, organism-based; design: dose 10 mg/kg, route oral; details: plasma; summary of the method: as §1
[9] = Prodrug solubility in capmul; format: ADME
[10] = Prodrug solubility in PEG400; format: ADME
[11] = system: Rattus norvegicus; test: Cmax in rat plasma assessed as (E)-3-(4-(1-(2-(5-chloropyrimidin-2-yl)-3-cyclopentyl-1-methyl-1H-indole-6-carboxamido)cyclobutanecarboxamido)-2-ethoxyphenyl)acrylic acid at 10 mg/kg, po using 10.6% PEG400, 5.4% Cremophor EL, 2.6% Labrasol, 1.4% Capmul MCM in water (80%) vehicle; format: ADME, organism-based; design: dose 10 mg/kg, route oral; details: in vivo; summary of the method: as §1
[12] = system: Plasma; test: Prodrug conversion in human plasma assessed as half life
[13] = system: Plasma; test: Prodrug conversion in rat plasma assessed as half life; format: ADME, cell-free
Summary of the method: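 Rat plasma (from centrifuged whole blood) was incubated with 2 µM compound at 37 °C. Samples were quenched 1:3 with acetonitrile/methanol 1:1, centrifuged and analysed by HPLC-PDA. Half-life was taken as 0.693/first-order rate of loss of the starting compound.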

[14] = Prodrug conversion in human intestinal microsomes assessed as half life
[15] = Prodrug conversion in simulated intestinal fluid assessed as half life; format: ADME; details: simulated gi fluid; summary of the method: as §2
[16] = system: Intestine; test: Prodrug conversion in rat intestinal microsomes assessed as half life

t1/2 [1]: 3.1 h
t1/2 [2]: 1.17 h
Structure (SMILES): CCOc1cc(NC(=O)C2(NC(=O)c3ccc4c(C5CCCC5)c(-c5ncc(Cl)cn5)n(C)c4c3)CCC2)ccc1/C=C/C(=O)OCC(=O)O

t1/2 [1]: 26.15 h
t1/2 [12]: > 5 h
t1/2 [13]: 6.6 h
t1/2 [2]: 2.2 h
t1/2 [14]: > 5 h
t1/2 [5]: 3.03 h
t1/2 [15]: 1.63 h
t1/2 [16]: > 5 h
Structure (SMILES): CCOc1cc(NC(=O)C2(NC(=O)c3ccc4c(C5CCCC5)c(-c5ncc(Cl)cn5)n(C)c4c3)CCC2)ccc1/C=C/C(=O)OCC(=O)OCc1ccccc1

t1/2 [1]: 5.62 h
t1/2 [2]: 11.4 h
Structure (SMILES): CCOc1cc(NC(=O)C2(NC(=O)c3ccc4c(C5CCCC5)c(-c5ncc(Cl)cn5)n(C)c4c3)CCC2)ccc1/C=C/C(=O)OCC(=O)OCc1ccc(Cl)cc1

t1/2 [1]: 5.57 h
t1/2 [2]: 7.92 h
Structure (SMILES): CCOc1cc(NC(=O)C2(NC(=O)c3ccc4c(C5CCCC5)c(-c5ncc(Cl)cn5)n(C)c4c3)CCC2)ccc1/C=C/C(=O)OC(=O)C[C@H](O)C(=O)O

t1/2 [1]: 2.1 h
t1/2 [2]: 2.08 h
Structure (SMILES): CCOc1cc(NC(=O)C2(NC(=O)c3ccc4c(C5CCCC5)c(-c5ncc(Cl)cn5)n(C)c4c3)CCC2)ccc1/C=C/C(=O)OCC(=O)OC

t1/2 [1]: > 5 h
t1/2 [12]: 6.18 h
t1/2 [13]: 18.02 h
t1/2 [2]: 1.42 h
t1/2 [14]: > 5 h
t1/2 [5]: 1.43 h
t1/2 [15]: > 5 h
t1/2 [16]: > 5 h
Structure (SMILES): CCOc1cc(NC(=O)C2(NC(=O)c3ccc4c(C5CCCC5)c(-c5ncc(Cl)cn5)n(C)c4c3)CCC2)ccc1/C=C/C(=O)OCCC(C)C

t1/2 [1]: 17.88 h
t1/2 [2]: 12.7 h
Cmax [3]: 400 nM
AUC [4]: 3.2 µM·h
t1/2 [5]: 0.883 h
AUC [8]: 2.2 µM·h
Cmax [11]: 200 nM
Structure (SMILES): CCCCCCOC(=O)/C=C/c1ccc(NC(=O)C2(NC(=O)c3ccc4c(C5CCCC5)c(-c5ncc(Cl)cn5)n(C)c4c3)CCC2)cc1OCC

t1/2 [1]: > 5 h
t1/2 [12]: > 5 h
t1/2 [13]: 15.2 h
t1/2 [2]: 0.35 h
t1/2 [14]: > 5 h
t1/2 [5]: 2.23 h
t1/2 [15]: > 5 h
t1/2 [16]: > 5 h
Structure (SMILES): CCCOC(=O)/C=C/c1ccc(NC(=O)C2(NC(=O)c3ccc4c(C5CCCC5)c(-c5ncc(Cl)cn5)n(C)c4c3)CCC2)cc1OCC

t1/2 [1]: > 5 h
t1/2 [12]: > 5 h
t1/2 [13]: 1.3 h
t1/2 [2]: 0.233 h
t1/2 [14]: > 5 h
t1/2 [5]: 1.75 h
t1/2 [15]: > 5 h
t1/2 [16]: > 5 h
Structure (SMILES): CCOc1cc(NC(=O)C2(NC(=O)c3ccc4c(C5CCCC5)c(-c5ncc(Cl)cn5)n(C)c4c3)CCC2)ccc1/C=C/C(=O)OCC(Cl)(Cl)Cl

The remaining lines, values behind:

Structure (SMILES): CCOc1cc(NC(=O)C2(NC(=O)c3ccc4c(C5CCCC5)c(-c5ncc(Cl)cn5)n(C)c4c3)CCC2)ccc1/C=C/C(=O)OCC(N)=O
t1/2 [1]: 0.983 h
t1/2 [2]: 0.383 h
Cmax [3]: 40 nM
AUC [4]: 16.7 µM·h
t1/2 [5]: 0.6 h
solubility [6]: 200 mg/mL (≈ 286 mM)
solubility [7]: > 200 mg/mL
AUC [8]: 0.13 µM·h
solubility [9]: < 200 mg/mL
solubility [10]: > 200 mg/mL
Cmax [11]: 4400 nM

Structure (SMILES): CCOC(=O)/C=C/c1ccc(NC(=O)C2(NC(=O)c3ccc4c(C5CCCC5)c(-c5ncc(Cl)cn5)n(C)c4c3)CCC2)cc1OCC
t1/2 [1]: > 5 h
t1/2 [12]: > 5 h
t1/2 [13]: 8.18 h
t1/2 [2]: 3.07 h
t1/2 [14]: > 5 h
t1/2 [5]: 0.333 h
t1/2 [15]: > 5 h
t1/2 [16]: > 5 h

Structure (SMILES): CCCCOC(=O)COC(=O)/C=C/c1ccc(NC(=O)C2(NC(=O)c3ccc4c(C5CCCC5)c(-c5ncc(Cl)cn5)n(C)c4c3)CCC2)cc1OCC
t1/2 [1]: 5.98 h
t1/2 [2]: 15.8 h

Structure (SMILES): CCOc1cc(NC(=O)C2(NC(=O)c3ccc4c(C5CCCC5)c(-c5ncc(Cl)cn5)n(C)c4c3)CCC2)ccc1/C=C/C(=O)OCCOc1ccccc1
t1/2 [1]: > 5 h
t1/2 [2]: 16.5 h

Structure (SMILES): CCOc1cc(NC(=O)C2(NC(=O)c3ccc4c(C5CCCC5)c(-c5ncc(Cl)cn5)n(C)c4c3)CCC2)ccc1/C=C/C(=O)OCC(=O)N(C)C(C)C
t1/2 [1]: 0.65 h
t1/2 [2]: 0.267 h
solubility [6]: < 200 mg/mL
solubility [7]: < 200 mg/mL
solubility [9]: < 200 mg/mL
solubility [10]: > 200 mg/mL

Structure (SMILES): CCOc1cc(NC(=O)C2(NC(=O)c3ccc4c(C5CCCC5)c(-c5ncc(Cl)cn5)n(C)c4c3)CCC2)ccc1/C=C/C(=O)OCCOCCOC
t1/2 [1]: 0.85 h
t1/2 [2]: 1.07 h
Cmax [3]: 30 nM
AUC [4]: 23.1 µM·h
solubility [6]: < 100 mg/mL
solubility [7]: < 30 mg/mL
AUC [8]: 0.1 µM·h
solubility [9]: < 60 mg/mL
Cmax [11]: 4600 nM

Structure (SMILES): CCOC(=O)COC(=O)/C=C/c1ccc(NC(=O)C2(NC(=O)c3ccc4c(C5CCCC5)c(-c5ncc(Cl)cn5)n(C)c4c3)CCC2)cc1OCC
t1/2 [1]: 1.6 h
t1/2 [2]: 2.45 h

Structure (SMILES): CCOc1cc(NC(=O)C2(NC(=O)c3ccc4c(C5CCCC5)c(-c5ncc(Cl)cn5)n(C)c4c3)CCC2)ccc1/C=C/C(=O)OCC(=O)N1CCCC1
t1/2 [1]: 1.65 h
t1/2 [2]: 1.47 h
solubility [6]: 200 mg/mL (≈ 265 mM)
solubility [7]: 200 mg/mL (≈ 265 mM)
solubility [9]: < 200 mg/mL
solubility [10]: > 200 mg/mL

Structure (SMILES): CCOc1cc(NC(=O)C2(NC(=O)c3ccc4c(C5CCCC5)c(-c5ncc(Cl)cn5)n(C)c4c3)CCC2)ccc1/C=C/C(=O)OCOC(=O)C(C)(C)C
t1/2 [1]: 4.12 h
t1/2 [2]: 5.6 h
Cmax [3]: 40 nM
AUC [4]: 19.6 µM·h
t1/2 [5]: < 0.033 h
AUC [8]: 0.3 µM·h
Cmax [11]: 1700 nM

Structure (SMILES): CCOc1cc(NC(=O)C2(NC(=O)c3ccc4c(C5CCCC5)c(-c5ncc(Cl)cn5)n(C)c4c3)CCC2)ccc1/C=C/C(=O)N[C@@H](CCCNC(=N)N)C(N)=O
t1/2 [5]: 0.467 h

Structure (SMILES): CCOc1cc(NC(=O)C2(NC(=O)c3ccc4c(C5CCCC5)c(-c5ncc(Cl)cn5)n(C)c4c3)CCC2)ccc1/C=C/C(=O)N[C@@H](CCC(=O)O)C(N)=O
t1/2 [5]: 0.533 h
t1/2 [15]: 4.23 h

Structure (SMILES): CCOc1cc(NC(=O)C2(NC(=O)c3ccc4c(C5CCCC5)c(-c5ncc(Cl)cn5)n(C)c4c3)CCC2)ccc1/C=C/C(=O)OCC[N+](C)(C)C.[Br-]
t1/2 [1]: > 5 h
t1/2 [2]: 1.73 h
t1/2 [5]: 0.417 h

Structure (SMILES): CCCN(C)C(=O)COC(=O)/C=C/c1ccc(NC(=O)C2(NC(=O)c3ccc4c(C5CCCC5)c(-c5ncc(Cl)cn5)n(C)c4c3)CCC2)cc1OCC
t1/2 [1]: 0.317 h
t1/2 [2]: 0.317 h
solubility [6]: < 200 mg/mL
solubility [7]: < 200 mg/mL
solubility [9]: < 200 mg/mL
solubility [10]: < 200 mg/mL

Structure (SMILES): CCOc1cc(NC(=O)C2(NC(=O)c3ccc4c(C5CCCC5)c(-c5ncc(Cl)cn5)n(C)c4c3)CCC2)ccc1/C=C/C(=O)OCCNN1CCCC1
t1/2 [1]: 0.683 h
t1/2 [2]: 0.783 h
Cmax [3]: 40 nM
AUC [4]: 25.6 µM·h
solubility [6]: < 100 mg/mL
solubility [7]: < 100 mg/mL
AUC [8]: 0.06 µM·h
solubility [9]: < 100 mg/mL
Cmax [11]: 6100 nM

Structure (SMILES): CCOc1cc(NC(=O)C2(NC(=O)c3ccc4c(C5CCCC5)c(-c5ncc(Cl)cn5)n(C)c4c3)CCC2)ccc1/C=C/C(=O)OCc1ccccc1
t1/2 [1]: > 5 h
t1/2 [12]: > 5 h
t1/2 [13]: 2.23 h
t1/2 [2]: 2.17 h
t1/2 [14]: > 5 h
t1/2 [5]: 1.83 h
t1/2 [15]: > 5 h
t1/2 [16]: > 5 h

Structure (SMILES): CCOc1cc(NC(=O)C2(NC(=O)c3ccc4c(C5CCCC5)c(-c5ncc(Cl)cn5)n(C)c4c3)CCC2)ccc1/C=C/C(=O)OCC(=O)NC
t1/2 [1]: 0.567 h
t1/2 [2]: 0.5 h
solubility [6]: < 200 mg/mL
solubility [7]: 200 mg/mL (≈ 280 mM)
solubility [9]: < 200 mg/mL
solubility [10]: > 200 mg/mL

Structure (SMILES): CCOc1cc(NC(=O)C2(NC(=O)c3ccc4c(C5CCCC5)c(-c5ncc(Cl)cn5)n(C)c4c3)CCC2)ccc1/C=C/C(=O)N[C@@H](CC(=O)O)C(N)=O
t1/2 [5]: > 5 h
t1/2 [15]: 0.067 h

Structure (SMILES): CCOc1cc(NC(=O)C2(NC(=O)c3ccc4c(C5CCCC5)c(-c5ncc(Cl)cn5)n(C)c4c3)CCC2)ccc1/C=C/C(=O)NCCO
t1/2 [1]: 1.63 h
t1/2 [2]: 1.48 h

Structure (SMILES): CCOc1cc(NC(=O)C2(NC(=O)c3ccc4c(C5CCCC5)c(-c5ncc(Cl)cn5)n(C)c4c3)CCC2)ccc1/C=C/C(=O)N(C)CCO
t1/2 [1]: 1.3 h
t1/2 [2]: 2.25 h
